Measurements: ChEMBL document CHEMBL1145627, “E-ring-modified 7-oxyiminomethyl camptothecins: Synthesis and preliminary in vitro and in vivo biological evaluation” (Bioorg Med Chem Lett, 2008)

Legend:
[1] = tested on: Mus musculus; experiment: Toxicity in human Panc1 cells xenografted athymic mouse assessed as survival at 14 mg/kg, po administered in q4dx4 schedule; assay type: organism-based, PANC-1; set-up: dose 14 mg/kg, route oral; settings: in vivo
In short: (§1)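 Mice carried subcutaneous human tumor xenografts (CoBa, MKN-28 or Panc-1). They were dosed orally on an intermittent q4dx4 schedule, which was also used to set the maximum tolerated dose. Toxicity was scored as lethal toxicity, given as dead/treated mice. Drug-induced % body weight loss was also recorded.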

[2] = tested on: Mus musculus; experiment: Toxicity in human MKN28 cells xenografted athymic mouse assessed as survival at 6 mg/kg, po administered in q4dx4 schedule; assay type: organism-based, MKN-28; set-up: dose 6 mg/kg, route oral; settings: in vivo; in short: as §1
[3] = tested on: Mus musculus; experiment: Toxicity in human Panc1 cells xenografted athymic mouse assessed as loss of body weight at 15 mg/kg, po administered in q4dx4 schedule; assay type: organism-based, PANC-1; set-up: dose 15 mg/kg, route oral; settings: in vivo
[4] = tested on: NCI-H460; experiment: Antiproliferative activity against human H460 cells after 1 hr of drug exposure measured after 72 hrs; assay type: functional, cell-based
In short: (§2)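 Growth inhibition after 1-h drug exposure; IC50 is the concentration giving 50% reduction of cell growth versus untreated controls. Values are means ± SD from at least three experiments.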

[5] = tested on: PANC-1; experiment: Antitumor activity against human Panc1 cells xenografted athymic mouse assessed as inhibition of tumor volume at 15 mg/kg, po administered in q4dx4 schedule; assay type: functional
In short: (§3)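 Human tumor xenografts (CoBa colon, MKN-28 gastric, Panc-1 pancreatic) grown subcutaneously in mice. Drug given orally on an intermittent q4dx4 schedule. Read-out is % tumor volume inhibition in treated versus control mice. Complete responses were scored as tumor disappearance lasting at least ten days.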

[6] = tested on: Mus musculus; experiment: Toxicity in human MKN28 cells xenografted athymic mouse assessed as survival at 3 mg/kg, po administered in q4dx4 schedule; assay type: organism-based, MKN-28; set-up: dose 3 mg/kg, route oral; settings: in vivo; in short: as §1
[7] = tested on: Mus musculus; experiment: Toxicity in human MKN28 cells xenografted athymic mouse assessed as loss of body weight at 12 mg/kg, po administered in q4dx4 schedule; assay type: organism-based, MKN-28; set-up: dose 12 mg/kg, route oral; settings: in vivo
In short: (§4)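 Oral dosing on an intermittent q4dx4 schedule in mice bearing MKN-28 gastric carcinoma xenografts. Tumor volume inhibition % is relative to controls. Body weight loss % is the loss induced by drug treatment.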

[8] = Antitumor activity against human CoBa cells xenografted athymic mouse assessed as inhibition of tumor volume at 15 mg/kg, po administered in q4dx4 schedule; assay type: functional; in short: as §3
[9] = tested on: Mus musculus; experiment: Toxicity in human MKN28 cells xenografted athymic mouse assessed as loss of body weight at 6 mg/kg, po administered in q4dx4 schedule; assay type: organism-based, MKN-28; set-up: dose 6 mg/kg, route oral; settings: in vivo; in short: as §4
[10] = tested on: HT-29; experiment: Antiproliferative activity against BCRP overexpressing mitoxantrone-resistant human HT29 cells after 1 hr of drug exposure measured after 72 hrs; assay type: functional, cell-based; in short: as §2
[11] = tested on: PANC-1; experiment: Antitumor activity against human Panc1 cells xenografted athymic mouse assessed as inhibition of tumor volume at 14 mg/kg, po administered in q4dx4 schedule; assay type: functional; in short: as §3
[12] = Toxicity in po dosed human MKN28 cells xenografted athymic mouse administered in q4dx4 schedule; assay type: organism-based, MKN-28; settings: in vivo
[13] = tested on: MKN-28; experiment: Antitumor activity against human MKN28 cells xenografted athymic mouse assessed as inhibition of tumor volume at 3 mg/kg, po administered in q4dx4 schedule; assay type: functional; in short: as §4
[14] = tested on: HT-29; experiment: Resistant index, ratio of IC50 for BCRP overexpressing mitoxantrone-resistant human HT29 cells to IC50 for human HT29 cells; assay type: functional
In short: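 Resistance index in HT29/mit, the BCRP-overexpressing subline. IC50 values come from the 1-h exposure growth inhibition assay, as 50% growth reduction versus untreated controls.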

[15] = tested on: Mus musculus; experiment: Toxicity in human CoBa cells xenografted athymic mouse assessed as loss of body weight at 20 mg/kg, po administered in q4dx4 schedule; assay type: organism-based; set-up: dose 20 mg/kg, route oral; settings: in vivo
In short: (§5)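 Mice bearing subcutaneous CoBa colon carcinoma were treated on a q4dx4 schedule, orally or, for CPT11, at 50 mg/kg. Body weight loss % is the loss induced by drug treatment.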

[16] = tested on: Mus musculus; experiment: Toxicity in human MKN28 cells xenografted athymic mouse assessed as loss of body weight at 3 mg/kg, po administered in q4dx4 schedule; assay type: organism-based, MKN-28; set-up: dose 3 mg/kg, route oral; settings: in vivo; in short: as §4
[17] = tested on: MKN-28; experiment: Antitumor activity against human MKN28 cells xenografted athymic mouse assessed as inhibition of tumor volume at 12 mg/kg, po administered in q4dx4 schedule; assay type: functional; in short: as §4
[18] = tested on: Mus musculus; experiment: Toxicity in human Panc1 cells xenografted athymic mouse assessed as loss of body weight at 14 mg/kg, po administered in q4dx4 schedule; assay type: organism-based, PANC-1; set-up: dose 14 mg/kg, route oral; settings: in vivo
[19] = tested on: HT-29; experiment: Antiproliferative activity against human HT29 cells after 1 hr of drug exposure measured after 72 hrs; assay type: functional, cell-based; in short: as §2
[20] = tested on: Mus musculus; experiment: Toxicity in human MKN28 cells xenografted athymic mouse assessed as survival at 12 mg/kg, po administered in q4dx4 schedule; assay type: organism-based, MKN-28; set-up: dose 12 mg/kg, route oral; settings: in vivo; in short: as §1
[21] = tested on: MKN-28; experiment: Antitumor activity against human MKN28 cells xenografted athymic mouse assessed as inhibition of tumor volume at 6 mg/kg, po administered in q4dx4 schedule; assay type: functional; in short: as §4
[22] = tested on: Mus musculus; experiment: Toxicity in human CoBa cells xenografted athymic mouse assessed as loss of body weight at 15 mg/kg, po administered in q4dx4 schedule; assay type: organism-based; set-up: dose 15 mg/kg, route oral; settings: in vivo; in short: as §5
[23] = tested on: Mus musculus; experiment: Toxicity in human CoBa cells xenografted athymic mouse assessed as survival at 15 mg/kg, po administered in q4dx4 schedule; assay type: organism-based; set-up: dose 15 mg/kg, route oral; settings: in vivo; in short: as §1
[24] = tested on: Mus musculus; experiment: Toxicity in human MKN28 cells xenografted athymic mouse assessed as survival at 16 mg/kg, po administered in q4dx4 schedule; assay type: organism-based, MKN-28; set-up: dose 16 mg/kg, route oral; settings: in vivo; in short: as §1
[25] = tested on: Mus musculus; experiment: Toxicity in human MKN28 cells xenografted athymic mouse assessed as survival at 8 mg/kg, po administered in q4dx4 schedule; assay type: organism-based, MKN-28; set-up: dose 8 mg/kg, route oral; settings: in vivo; in short: as §1
[26] = tested on: MKN-28; experiment: Antitumor activity against human MKN28 cells xenografted athymic mouse assessed as inhibition of tumor volume at 16 mg/kg, po administered in q4dx4 schedule; assay type: functional; in short: as §3
[27] = tested on: MKN-28; experiment: Antitumor activity against human MKN28 cells xenografted athymic mouse assessed as inhibition of tumor volume at 4 mg/kg, po administered in q4dx4 schedule; assay type: functional; in short: as §3
[28] = tested on: Mus musculus; experiment: Toxicity in human MKN28 cells xenografted athymic mouse assessed as loss of body weight at 8 mg/kg, po administered in q4dx4 schedule; assay type: organism-based, MKN-28; set-up: dose 8 mg/kg, route oral; settings: in vivo; in short: as §4
[29] = tested on: Mus musculus; experiment: Toxicity in human MKN28 cells xenografted athymic mouse assessed as survival at 4 mg/kg, po administered in q4dx4 schedule; assay type: organism-based, MKN-28; set-up: dose 4 mg/kg, route oral; settings: in vivo; in short: as §1
[30] = tested on: MKN-28; experiment: Antitumor activity against human MKN28 cells xenografted athymic mouse assessed as inhibition of tumor volume at 8 mg/kg, po administered in q4dx4 schedule; assay type: functional; in short: as §3
[31] = tested on: Mus musculus; experiment: Toxicity in human MKN28 cells xenografted athymic mouse assessed as loss of body weight at 16 mg/kg, po administered in q4dx4 schedule; assay type: organism-based, MKN-28; set-up: dose 16 mg/kg, route oral; settings: in vivo; in short: as §4
[32] = tested on: Mus musculus; experiment: Toxicity in human MKN28 cells xenografted athymic mouse assessed as loss of body weight at 4 mg/kg, po administered in q4dx4 schedule; assay type: organism-based, MKN-28; set-up: dose 4 mg/kg, route oral; settings: in vivo; in short: as §4
[33] = tested on: NCI-H460; experiment: Antiproliferative activity against human H460 cells after 2 hrs of drug exposure measured after 72 hrs; assay type: functional, cell-based
In short: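 Growth inhibition with IC50 taken after 2-h drug exposure, as the concentration giving 50% reduction of cell growth versus untreated controls.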

CCC1(O)CC(=O)OCc2c1cc1n(c2=O)Cc2c-1nc1ccccc1c2/C=N/OC(C)(C)C (racemic)
Activity [1]: Non-toxic | Activity [2]: Non-toxic | Activity [3]: 16% | IC50 [4]: 36.8 nM | LCK [5]: 1.6 | Activity [6]: Non-toxic | Activity [7]: 2% | LCK [8]: 1.3 | inhibition in vivo at 15 mg/kg ([8]; Homo sapiens, CoBa): 95% | Activity [9]: 0% | IC50 [10]: 560 nM | LCK [11]: 1.4 | inhibition in vivo at 14 mg/kg ([11]; Mus musculus, PANC-1): 99% | MTD [12]: 12 mg/kg | inhibition in vivo at 3 mg/kg [13]: 71% | Ratio IC50 [14]: 14 | Activity [15]: 18% | Activity [16]: 0% | inhibition in vivo at 12 mg/kg [17]: 81% | Activity [18]: 5% | IC50 [19]: 41 nM | Activity [20]: Non-toxic | inhibition in vivo at 6 mg/kg [21]: 47% | Activity [22]: 21% | Activity [23]: Non-toxic

CC[C@@]1(O)C(=O)OCc2c1cc1n(c2=O)Cc2cc3ccccc3nc2-1 [CAMPTOTHECIN]
IC50 [4]: 180 nM | IC50 [10]: 8810 nM | Ratio IC50 [14]: 2.8 | IC50 [19]: 3160 nM

CCC1(O)CC(=O)OCc2c1cc1n(c2=O)Cc2c-1nc1ccccc1c2/C=N/OCc1ccccc1 (stereo not given)
IC50 [4]: 15 nM | Activity [24]: Non-toxic | Activity [25]: Non-toxic | LCK [26]: 0.2 | inhibition in vivo at 16 mg/kg ([26]; Mus musculus, MKN-28): 47% | IC50 [10]: 350 nM | Ratio IC50 [14]: 20 | IC50 [19]: 17 nM | LCK [27]: 0 | inhibition in vivo at 4 mg/kg ([27]; Mus musculus, MKN-28): 17% | Activity [28]: 6% | Activity [29]: Non-toxic | LCK [30]: 0.4 | inhibition in vivo at 8 mg/kg ([30]; Mus musculus, MKN-28): 60% | Activity [31]: 0% | Activity [32]: 0%

CC[C@@]1(O)CC(=O)OCc2c1cc1n(c2=O)Cc2cc3ccccc3nc2-1 [HOMOCAMPTOTHECIN]
IC50 [4]: 49.6 nM | IC50 [10]: 8550 nM | Ratio IC50 [14]: 19 | IC50 [19]: 440 nM

CC[C@]1(O)CC(=O)OCc2c1cc1n(c2=O)Cc2c-1nc1ccccc1c2/C=N/OC(C)(C)C
IC50 [33]: > 200 nM
